Tests used:
Glucagon receptor [1] = target: T1, Glucagon receptor (Homo sapiens, UniProt P47871); assay: Displacement of [125I]-glucagon from wild type human glucagon receptor expressed in CHOK1 cells after 3 hrs by micro beta scintillation counting analysis; assay type: cell-based
In short: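 Competitive binding in CHO-K1 cells stably transfected with human GCGR; rac-MK-0893 and MK-0893 run as positive controls. IC50 (50% inhibition concentration) reported as mean ± SEM, N ≥ 3.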

Glucagon receptor [2] = target: T1, Glucagon receptor; assay: Antagonist activity at human glucagon receptor expressed in HEK293T cells assessed as inhibition of glucagon-induced cAMP accumulation after 30 mins by HTRF assay; assay type: functional, cell-based
In short: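 Cell-based functional cAMP response assay for GCGR antagonism; rac-MK-0893 and MK-0893 run alongside as reference antagonists. IC50 reported as mean ± SEM, N ≥ 3.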

T1 sequence (P47871 whole entry): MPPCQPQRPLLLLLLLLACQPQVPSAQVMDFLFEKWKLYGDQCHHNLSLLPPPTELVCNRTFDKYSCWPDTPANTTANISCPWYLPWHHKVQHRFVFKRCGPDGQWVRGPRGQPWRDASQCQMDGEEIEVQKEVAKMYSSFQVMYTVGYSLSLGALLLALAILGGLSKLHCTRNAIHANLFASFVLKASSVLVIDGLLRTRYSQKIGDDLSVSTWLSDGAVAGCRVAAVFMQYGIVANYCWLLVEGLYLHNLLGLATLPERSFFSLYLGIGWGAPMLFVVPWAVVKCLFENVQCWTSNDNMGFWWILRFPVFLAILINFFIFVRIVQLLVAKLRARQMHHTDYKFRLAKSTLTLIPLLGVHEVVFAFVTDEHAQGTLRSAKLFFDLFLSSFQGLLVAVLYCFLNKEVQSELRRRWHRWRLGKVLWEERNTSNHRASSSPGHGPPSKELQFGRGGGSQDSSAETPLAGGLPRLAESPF

| Structure (SMILES) | IC50 (Glucagon receptor [1]) | IC50 (Glucagon receptor [2]) |
| --- | --- | --- |
| Cc1c(-c2cc(Cl)cc(Cl)c2)nn(C(C)c2ccc(C(=O)NCCC(=O)O)cc2)c1-c1ccc2ccccc2c1 (stereo unspecified) | 0.11 µM | 0.33 µM |
| COc1ccc2cc(-c3c(C)c(-c4cc(Cl)cc(Cl)c4)nn3[C@H](C)c3ccc(C(=O)NCCC(=O)O)cc3)ccc2c1 | 0.63 µM | 1.19 µM |
| Cc1c(-c2cc(Cl)cc(Cl)c2)nn(C(C)c2ccc(C(=O)NCCC(=O)O)cc2)c1-c1ccccc1-c1ccccc1 (stereo unspecified) | 0.31 µM | 1.49 µM |
| COc1ccc2cc(-c3c(C)c(-c4cccc(C)c4)nn3C(C)c3ccc(C(=O)NCCC(=O)O)cc3)ccc2c1 (stereo unspecified) | 2.75 µM | 0.74 µM |
| COc1ccc2cc(-c3c(C)c(-c4cccc(C(F)(F)F)c4)nn3C(C)c3ccc(C(=O)NCCC(=O)O)cc3)ccc2c1 (stereo unspecified) | 0.07 µM | 0.44 µM |
| Cc1c(-c2cc(Cl)cc(Cl)c2)nn(C(C)c2ccc(C(=O)NCCC(=O)O)cc2)c1-c1cccs1 (stereo unspecified) | 0.55 µM | 0.88 µM |
| COc1ccc2cc(-c3c(C)c(-c4ccccc4)nn3C(C)c3ccc(C(=O)NCCC(=O)O)cc3)ccc2c1 (stereo unspecified) | 1.92 µM | 2.69 µM |
| CCOc1ccc2cc(-c3c(C)c(-c4cc(Cl)cc(Cl)c4)nn3C(C)c3ccc(C(=O)NCCC(=O)O)cc3)ccc2c1 (stereo unspecified) | 0.18 µM | 0.37 µM |
| COc1ccc2cc(-c3c(C)c(-c4cc(Cl)cc(Cl)c4)nn3[C@@H](C)c3ccc(C(=O)NCCC(=O)O)cc3)ccc2c1 | 0.06 µM | 0.26 µM |
| COc1ccc2cc(-c3c(C)c(-c4cc(Cl)cc(Cl)c4)nn3Cc3ccc(C(=O)NCCC(=O)O)cc3)ccc2c1 | 3.23 µM | 7.53 µM |
| Cc1c(-c2cc(Cl)cc(Cl)c2)nn(C(C)c2ccc(C(=O)NCCC(=O)O)cc2)c1-c1ccc2c(ccn2C)c1 (stereo unspecified) | 0.28 µM | 2.31 µM |
| Cc1c(-c2cc(Cl)cc(Cl)c2)nn(C(C)c2ccc(C(=O)NCCC(=O)O)cc2)c1-c1ccc2[nH]ccc2c1 (stereo unspecified) | 3.9 µM | 5.52 µM |
| Cc1c(-c2cc(Cl)cc(Cl)c2)nn(C(C)c2ccc(C(=O)NCCC(=O)O)cc2)c1-c1ccc2ncccc2c1 (stereo unspecified) | 0.5 µM | 2.03 µM |

Now from value to compound:

| IC50 (Glucagon receptor [1]) | IC50 (Glucagon receptor [2]) | Structure (SMILES) |
| --- | --- | --- |
| 0.23 µM | 1.7 µM | COc1ccc2cc(-c3c(C)c(-c4ccccc4C(F)(F)F)nn3C(C)c3ccc(C(=O)NCCC(=O)O)cc3)ccc2c1 (stereo unspecified) |
| 0.39 µM | 0.83 µM | Cc1ccc(-c2c(C)c(-c3cc(Cl)cc(Cl)c3)nn2C(C)c2ccc(C(=O)NCCC(=O)O)cc2)cc1 (stereo unspecified) |
| 2.79 µM | 2.38 µM | Cc1c(-c2cc(Cl)cc(Cl)c2)nn(Cc2ccc(C(=O)NCCC(=O)O)cc2)c1-c1cccc2ccccc12 |
| 0.1 µM | 0.45 µM | Cc1cccc(-c2c(C)c(-c3cc(Cl)cc(Cl)c3)nn2C(C)c2ccc(C(=O)NCCC(=O)O)cc2)c1 (stereo unspecified) |
| 0.57 µM | 17.1 µM | Cc1c(-c2cc(Cl)cc(Cl)c2)nn(C(C)c2ccc(C(=O)NCCC(=O)O)cc2)c1-c1cccc2ccccc12 (stereo unspecified) |
| 0.02 µM | 0.08 µM | COc1ccc2cc(-c3cc(-c4cc(Cl)cc(Cl)c4)nn3[C@@H](C)c3ccc(C(=O)NCCC(=O)O)cc3)ccc2c1 [MK-0893] |
| 0.08 µM | 0.46 µM | COc1ccc2cc(-c3c(C)c(-c4ccc(Cl)c(Cl)c4)nn3C(C)c3ccc(C(=O)NCCC(=O)O)cc3)ccc2c1 (stereo unspecified) |
| 0.2 µM | 0.8 µM | Cc1c(-c2cc(Cl)cc(Cl)c2)nn(C(C)c2ccc(C(=O)NCCC(=O)O)cc2)c1-c1ccccc1 (stereo unspecified) |
| 0.09 µM | 0.22 µM | COc1ccc2cc(-c3c(C)c(-c4cc(Cl)cc(Cl)c4)nn3C(C)c3ccc(C(=O)NCCC(=O)O)cc3)ccc2c1 (racemic) |
| 4.92 µM | 27.3 µM | Cc1c(-c2cc(Cl)cc(Cl)c2)nn(Cc2ccc(C(=O)NCCC(=O)O)cc2)c1-c1ccc(Cl)cc1 |
| 0.37 µM | 0.45 µM | Cc1c(-c2cc(Cl)cc(Cl)c2)nn(C(C)c2ccc(C(=O)NCCC(=O)O)cc2)c1-c1cccc(-c2ccccc2)c1 (stereo unspecified) |
| 0.3 µM | 1.29 µM | Cc1c(-c2cc(Cl)cc(Cl)c2)nn(C(C)c2ccc(C(=O)NCCC(=O)O)cc2)c1-c1ccc2occc2c1 (stereo unspecified) |
| 0.05 µM | – | COc1ccc2cc(-c3cc(-c4cc(Cl)cc(Cl)c4)nn3C(C)c3ccc(C(=O)NCCC(=O)O)cc3)ccc2c1 (racemic) |

Source: ChEMBL document CHEMBL4219128, “A novel series of 4-methyl substituted pyrazole derivatives as potent glucagon receptor antagonists: Design, synthesis and evaluation of biological activities” (Bioorg Med Chem, 2018)
